Screening results as filed in PubChem.
Compounds with a hit are over-represented: about 1% of the library has one in this group of screens.
CAL PDZ FP-1: blocks peptide binding to human CAL PDZ domain | Q9HD26 | purified CAL PDZ, TMR-peptide fluorescence polarization, 1 h | inhibition, % at 20 µM | hit rate 0.02% among 330,000;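 active = highest replicate inhibition of at least 40%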
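Test system: purified CerCALP PDZ construct; Compound dosing: one concentration, 20 µM compound; Also added: TMR-labelled reporter peptide T*-PRC34 bound in PDZ groove; Read-out: inhibition from polarization loss; Controls: unlabelled peptide and DMSO controls; Signal: FP readout, S and P plane fluorescence; Incubation: 1 h at RT.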
ERp5 inh: blocks human ERp5 reductase activity on insulin | Q15084 | ERp5 insulin aggregation, absorbance 650 nm, 90 min | hit rate 0.05% among 350,000 | inhibition, % at 9.99 µM;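 active = mean replicate inhibition above about 25%, with every replicate also reaching it, limit read from the data, passing the limit was not always enough; inconclusive = only one of those two criteria met; inactive = neither criterion met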
CAL PDZ FP-2: CAL PDZ (human) peptide binding inhibition; Q9HD26; purified CAL PDZ, TMR-peptide fluorescence polarization, 1 h; inhibition, % at 24.9 µM; hit rate 0.92% among 300,000; AID 602252;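 active = mean inhibition of at least 30% with at least half of replicates also reaching 30%; inconclusive = no clear call, values can overlap the other calls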
RAD54 inh: inhibitors of human RAD54 branch migration; RAD54 Holliday junction branch migration, FAM/BHQ fluorescence; inhibition, % at 10.4 µM; hit rate 0.14% among 360,000;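 active = mean normalized replicate activity at least 40 and at least half of replicates scoring 40 or more; inconclusive = only one of the two criteria met; inactive = mean below 40 and under half of replicates reaching 40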;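 also: inhibitors cause a drop in the FAM fluorescence signal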
Target sequence (Q92698 whole entry, looked up): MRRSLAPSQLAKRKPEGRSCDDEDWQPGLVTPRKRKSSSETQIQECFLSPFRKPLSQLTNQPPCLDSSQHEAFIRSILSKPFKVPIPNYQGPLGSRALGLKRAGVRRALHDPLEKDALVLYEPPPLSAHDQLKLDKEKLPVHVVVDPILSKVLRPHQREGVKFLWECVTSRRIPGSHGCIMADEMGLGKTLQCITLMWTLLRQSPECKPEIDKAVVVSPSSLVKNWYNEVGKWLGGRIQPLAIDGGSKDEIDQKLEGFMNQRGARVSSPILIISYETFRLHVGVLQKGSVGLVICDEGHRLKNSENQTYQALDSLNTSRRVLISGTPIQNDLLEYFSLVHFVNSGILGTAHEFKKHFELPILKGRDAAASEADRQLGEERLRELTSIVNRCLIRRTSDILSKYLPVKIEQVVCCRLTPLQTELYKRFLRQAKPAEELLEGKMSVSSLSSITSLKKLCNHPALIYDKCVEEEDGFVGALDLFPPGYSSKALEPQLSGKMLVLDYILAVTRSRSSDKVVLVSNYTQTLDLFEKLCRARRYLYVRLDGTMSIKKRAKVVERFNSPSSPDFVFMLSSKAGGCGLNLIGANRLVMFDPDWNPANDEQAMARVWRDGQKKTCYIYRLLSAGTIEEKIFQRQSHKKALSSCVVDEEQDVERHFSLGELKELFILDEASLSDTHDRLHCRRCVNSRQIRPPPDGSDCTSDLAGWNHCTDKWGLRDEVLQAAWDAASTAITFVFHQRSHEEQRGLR
PDI inh: inhibitors of human protein disulfide isomerase. inhibition, % at 10 µM. hit rate 0.052% among 350,000. PDI insulin aggregation turbidity, A650, 90 min. P07237;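 active = mean inhibition across replicates of 30% or more, whatever share of single replicates reach that level; inconclusive = mean inhibition below 30% while every single replicate reaches 30%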
RAD52 inh: blocks human RAD52 DNA annealing; P43351; recombinant RAD52 DNA annealing, FRET fluorescence; inhibition, % at 18.7 µM; hit rate 0.46% among 360,000;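 active = every replicate showing at least 50% inhibition; inconclusive = mean inhibition at least 50% but not in every replicate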
DNA binder FP: DNA binding artifact in RAD52 counter-screen | Salmon sperm DNA/acridine orange FP displacement | shares compounds with RAD52 inh | hit rate 8% among 1,000 | AC50, µM;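 active = fitted half-maximal concentration for signal loss at or below twice the highest dose tested, in every separate run, actives reach about 64 µM in these data; inconclusive = runs disagree, or flat partial signal loss, or poor fit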
Numbers stand for hits; n = inactive; u = inconclusive; x = no result given; ! = not confirmed by another sample.

SMILES | CAL PDZ FP-1 | ERp5 inh | CAL PDZ FP-2 | RAD54 inh | PDI inh | RAD52 inh | DNA binder FP
CNC(=S)N/N=C/c1c(Cl)cccc1Cl | n | n | n | n | n | n | x
CO[C@@H]1CN(C)C(=O)c2ccc(NS(C)(=O)=O)cc2OC[C@H](C)N(Cc2cncnc2)C[C@@H]1C | x | n | x | n | x | n | x
COc1ccc(NC(=O)Nc2ccc3c(c2)CC(=O)N([C@@H](C)CO)C[C@@H](C)[C@H](CN(C)C(=O)Nc2ccccc2)O3)cc1 | x | n | x | n | x | n | x
COc1ccc(/C=C2\Sc3ccc(C(=O)NCCCN4CCCC4)cc3N(C)C2=O)cc1OC | n | n | n | n | u | 66.2 | n
CCCNC(=O)N(C)C[C@@H]1Oc2ncc(C3=CCCC3)cc2C(=O)N([C@@H](C)CO)C[C@@H]1C | x | n | x | n | x | n | x
CN1CCN(c2ccc(NC(=O)c3cc(S(N)(=O)=O)ccc3N3CCOCC3)cc2)CC1 | n | n | n | n | n | 72 | n
CCCCNC(=S)Nc1ccc2nc(N3CCN(CC)CC3)cc(C)c2c1 | n | n | n | n | n | 56.8 | n
CCOC(=O)c1c(N)c(C#N)c2n1CCCC2 | n | x | n | n | n | x | x
CC(=O)c1cccc(CN2CCN(Cc3ccc(F)cc3)C(CCO)C2)c1 (centres undefined) | n | n | n | x | n | n | x
CC(C)(C)OC(=O)N1CCC(C(=O)N[C@@H](Cc2c[nH]c3ccccc23)C(=O)O)CC1 | x | n | n | n | n | n | x
COc1ccc(C2c3ccc(O)cc3Oc3ncn(CC(C)C)c(=N)c32)cc1 (centres undefined) | n | n | n | n | n | n | x
Cn1c(N=Nc2ccc(N3CCOCC3)cc2)[n+](C)c2ccccc21 | n | n | n | 92 | n | 103 | 11µM
Cc1nnc(SCC(=O)Nc2ccc3c(c2)OCCO3)n1N | n | x | n | n | n | x | x
C#CCOCCOCCOCCNc1nc(N2CCN(C(=O)[C@H](CCCN=C(N)N)n3cc(C(N)[C@@H](C)CC)nn3)CC2)nc(N2CCN(C(=O)[C@H](CCCCN)n3cc([C@@H](N)CC(N)=O)nn3)CC2)n1 (some centres undefined) | n | n | n | n | n | 66 | n
CCN1CCN(c2cc(C)c3cc(NC(=O)c4cccs4)ccc3n2)CC1 | n | n | n | n | n | 62.9 | n
CN(C)CCNC(=O)c1cccc(-c2cc(NC=O)c3ncc(-c4cccc(C(F)(F)F)c4)n3c2)c1 | x | n | x | n | n | 74 | n
CC[n+]1c(C)cc2c(sc3ccccc32)c1C | n | n | x | x | n | 57 | n
Cc1noc(C)c1S(=O)(=O)N(C)C[C@H]1Oc2ccc(NS(=O)(=O)c3ccccc3)cc2CC(=O)N([C@H](C)CO)C[C@H]1C | x | n | x | n | x | n | x
C/C=C/c1ccc2c(c1)O[C@H](CN(C)C(=O)C1CCCCC1)[C@@H](C)CN([C@H](C)CO)S2(=O)=O | x | n | x | n | x | n | x
COc1ccccc1C1c2ccc3ccccc3c2Oc2ncn(CCN(C)C)c(=N)c21 (centres undefined) | x | n | n | n | n | 60.1 | n
Oc1ccc(C2CNCCc3c2cc(O)c(O)c3Cl)cc1 (centres undefined) | n | n | n | n | n | 52! | n
Cn1cnnc1SCC(=O)Nc1ccccc1 | n | n | x | n | n | n | x
Cc1noc(C)c1S(=O)(=O)Nc1ccc2c(c1)C(=O)N([C@H](C)CO)C[C@H](C)[C@@H](CN(C)Cc1ccc(-c3ccccc3)cc1)O2 | x | n | x | n | x | n | x
CC(=O)Nc1ccc(CNc2nc(NC(C)C)nc3cc(-c4ccccc4)sc23)cc1 | x | n | x | n | n | 96.6 | n
COc1ccc(C(=O)NCCN(C)C)c2nc3ccccc3cc12 | n | n | n | x | n | 91 | 25µM
SMILES | CAL PDZ FP-1 | ERp5 inh | CAL PDZ FP-2 | RAD54 inh | PDI inh | RAD52 inh | DNA binder FP
CCN1CCN(Cc2ccc(NC(=O)c3cc(NC(=O)c4cncc(-c5ccc(C#N)cc5)c4)cc(OC)c3)cc2C(F)(F)F)CC1 | n | n | n | n | n | 87 | n
CN(C)CCCn1c2c3ccccc3ccc2c2oc(=O)c3ccccc3c21 | n | n | n | x | n | 64 | n
CN1CCN(c2ccc(CNC(=O)c3ccc(-c4ccc(F)c(F)c4)c4ccoc34)cc2)CC1 | x | n | x | n | n | 54 | n
CN(C)CCNC(=O)c1ccccc1-c1ccccc1 | n | x | n | n | n | x | x
COc1ccc(C2c3ccc4ccccc4c3Oc3ncn(CCCN(C)C)c(=N)c32)cc1 (centres undefined) | n | n | n | n | n | 79.6 | n
CC=Cc1ccc2n(c1=O)C[C@H]1[C@H](CO)[C@@H](C(=O)NCC)[C@@H]2N1Cc1ccccc1 (mixture of isomers) | x | n | x | n | x | n | x
COc1ccc(N=C2S/C(=C\c3ccc(Cl)c([N+](=O)[O-])c3)C(=O)N2CCN(C)C)cc1 | x | n | n | n | n | 53 | n
C[C@H](CO)N1C[C@H](C)[C@H](CN(C)C(=O)CCC(F)(F)F)OCCCC[C@H](C)Oc2ccc(NC(=O)CCCN(C)C)cc2C1=O | x | x | x | n | x | x | x
CCc1nc(C)cc2c1sc1ccccc12 | x | n | x | n | n | n | x
COc1ccc(NC(=O)N2CCCCCC2)c(OC)c1 | n | n | x | n | n | n | x
CCCNC(=O)[C@@H]1[C@@H](CO)[C@@H]2Cn3c(cccc3=O)[C@H]1N2C(=O)C1CCCC1 | x | n | x | n | x | n | x
C[C@H]1CN([C@@H](C)CO)C(=O)c2cc(Br)cnc2O[C@H]1CN(C)C(=O)NC1CCCC1 | x | x | x | n | x | x | x
CC(C)(C)[S@@](=O)N1Cc2cc(C(=O)NCc3ccc4c(c3)OCO4)nc(-c3cccc(-c4ccncc4)c3)c2[C@H]1CCO | x | n | x | n | x | n | x
CN1c2ccc(-c3cccc(F)c3)cc2[C@@H]2[C@@H](CCN2C(=O)c2ccc3c(c2)OCO3)[C@@H]1CO | x | n | x | n | x | n | x
Cn1c(C(=O)NCCCN2CCCCCC2)cc2c(=O)n(C)c3ccccc3c21 | n | n | n | n | x | 52 | n
Cc1cc(N2CCCC2)nc2ccc(NC(=S)NCCCN3CCC(C)CC3)cc12 | n | n | n | x | n | 75.6 | n
